Assays:
[1] = test system: Blood; test: Drug uptake in Sprague-Dawley rat cardiac blood pool at 0.15 nmol, iv after 27.5 mins by PET scanning; format: ADME, organism-based; conditions: in vivo
Outline: (§1)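 Isoflurane-anesthetized male Sprague-Dawley rats lay prone and received an iv bolus of [11C]radioligand in 200 μL. 3D list-mode emission scans ran 30 min from injection. Regions of interest were drawn on the organs and cardiac blood pool. Uptake was decay-corrected to injection time and expressed as SUV (normalized to injected radioactivity and body weight). Values are mean of n = 4.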

[2] = test system: Adrenal; test: Biodistribution in Sprague-Dawley rat adrenal at 0.19 nmol, iv by gamma counting; format: ADME, organism-based, Adrenal tissue; conditions: in vivo
Outline: (§2)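 Male Sprague-Dawley rats were given intratracheal LPS (E. coli O127:B8, 5.0 mg/kg in 50 μL saline) or 50 μL saline vehicle 24 h before tracer. [11C]Radioligand (16 MBq/200 μL, 0.19 nmol) in saline was injected via the tail vein. Rats were killed at 30 min (n = 4 per group). Tissues were weighed and gamma-counted, expressed as decay-corrected %ID/g.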

[3] = test system: Muscle tissue; test: Biodistribution in Sprague-Dawley rat muscle at 0.19 nmol, iv by gamma counting; format: ADME, organism-based; conditions: in vivo; outline: as §2
[4] = test system: Liver; test: Drug uptake in Sprague-Dawley rat liver at 0.15 nmol, iv after 2 mins by PET scanning; format: ADME, organism-based; conditions: in vivo
Outline: (§3)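 Male Sprague-Dawley rats (6–8 weeks old), isoflurane-anesthetized, prone. ROIs on lung, heart, kidney, liver, small intestine and cardiac blood pool. Uptake decay-corrected to injection time and expressed as SUV (body-weight normalized). n = 4, mean ± SD.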

[5] = test system: Kidney; test: Drug uptake in Sprague-Dawley rat kidney at 0.15 nmol, iv after 27.5 mins by PET scanning; format: ADME, organism-based; conditions: in vivo; outline: as §3
[6] = Metabolic stability in Sprague-Dawley rat lung assessed as unchanged compound at 0.32 nmol, iv after 30 mins by analytical radio- HPLC; format: ADME, organism-based; conditions: read-out: Stability
[7] = test system: Blood; test: Biodistribution in LPS-treated Sprague-Dawley rat blood at 0.19 nmol, iv by gamma counting; format: ADME, organism-based; conditions: in vivo; outline: as §2
[8] = test system: Heart; test: Drug uptake in Sprague-Dawley rat heart at 0.15 nmol, iv up to 30 mins by PET scanning; format: ADME, organism-based; conditions: in vivo, 0.5 h; outline: as §1
[9] = Metabolic stability in Sprague-Dawley rat kidney assessed as unchanged compound at 0.32 nmol, iv after 30 mins by analytical radio- HPLC; format: ADME, organism-based; conditions: read-out: Stability
Outline: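 Rats (n = 3) given radioligand iv (37 MBq/100 μL, 0.32 nmol) and killed at 30 min. Heart and kidney homogenized in ice-cold MeCN/H2O 4/6, centrifuged 15000 rpm for 1 min at 4 °C. Supernatant run on analytical radio-HPLC (C18, MeCN/H2O 4/6). Percent parent = parent peak area over total peak areas, decay-corrected. Mean ± SD.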

[10] = test system: Heart; test: Drug uptake in Sprague-Dawley rat heart at 0.15 nmol, iv after 27.5 mins by PET scanning; format: ADME, organism-based; conditions: in vivo; outline: as §1
[11] = test system: Brain; test: Biodistribution in Sprague-Dawley rat brain at 0.19 nmol, iv by gamma counting; format: ADME, organism-based; conditions: in vivo; outline: as §2
[12] = test system: Spleen; test: Biodistribution in LPS-treated Sprague-Dawley rat spleen at 0.19 nmol, iv by gamma counting; format: ADME, organism-based; conditions: in vivo; outline: as §2
[13] = test system: Liver; test: Drug uptake in Sprague-Dawley rat liver at 0.15 nmol, iv pretreated with unlabeled (R)-PK11195 measured after 27.5 mins by PET scanning relative to control; format: ADME, organism-based; conditions: in vivo
Outline: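 Male Sprague-Dawley rats, 6-8 weeks old, under isoflurane, prone. An unlabeled TSPO blocking ligand (3.0 mg/kg) was injected 1 min before the iv radioligand (16-18 MBq/200 μL). A liver ROI was decay-corrected and expressed as SUV normalized to injected activity and body weight. The 27.5-min value was compared with unblocked controls; n = 4.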

[14] = test system: Spleen; test: Biodistribution in Sprague-Dawley rat spleen at 0.19 nmol, iv by gamma counting; format: ADME, organism-based; conditions: in vivo; outline: as §2
[15] = test system: Kidney; test: Biodistribution in Sprague-Dawley rat kidney at 0.19 nmol, iv by gamma counting; format: ADME, organism-based; conditions: in vivo; outline: as §2
[16] = test system: Kidney; test: Drug uptake in Sprague-Dawley rat kidney at 0.15 nmol, iv up to 30 mins by PET scanning; format: ADME, organism-based; conditions: in vivo, 0.5 h; outline: as §3
[17] = test system: Heart; test: Drug uptake in Sprague-Dawley rat heart at 0.15 nmol, iv pretreated with unlabeled AC-5216 by PET scanning; format: ADME, organism-based; conditions: in vivo
Outline: (§4)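 Isoflurane-anesthetized Sprague-Dawley rats underwent 30-min PET after iv [11C]radioligand, with unlabeled blocker given iv 1 min before tracer. Blockers were (R)-PK11195 at 3.0 mg/kg or AC-5216 at 1.0 mg/kg in 300 μL saline with 10% ethanol and 5% polysorbate 80. Regional uptake was decay-corrected SUV (n = 4).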

[18] = test system: Brain; test: Biodistribution in LPS-treated Sprague-Dawley rat brain at 0.19 nmol, iv by gamma counting; format: ADME, organism-based; conditions: in vivo; outline: as §2
[19] = test system: Lung; test: Biodistribution in LPS-treated Sprague-Dawley rat lung at 0.19 nmol, iv by gamma counting; format: ADME, organism-based; conditions: in vivo; outline: as §2
[20] = test system: Lung; test: Drug uptake in Sprague-Dawley rat lung at 0.15 nmol, iv after 2 mins by PET scanning; format: ADME, organism-based; conditions: in vivo; outline: as §3
[21] = test system: Liver; test: Biodistribution in LPS-treated Sprague-Dawley rat liver at 0.19 nmol, iv by gamma counting; format: ADME, organism-based; conditions: in vivo; outline: as §2
[22] = test system: Rattus norvegicus; test: Biodistribution in Sprague-Dawley rat small intestine at 0.19 nmol, iv by gamma counting; format: ADME, organism-based; conditions: in vivo; outline: as §2
[23] = test system: Pancreas; test: Biodistribution in LPS-treated Sprague-Dawley rat pancreas at 0.19 nmol, iv by gamma counting; format: ADME, organism-based; conditions: in vivo; outline: as §2
[24] = Metabolic stability in Sprague-Dawley rat liver assessed as unchanged compound at 0.32 nmol, iv after 30 mins by analytical radio- HPLC; format: ADME, organism-based; conditions: read-out: Stability
[25] = test system: Adrenal; test: Biodistribution in LPS-treated Sprague-Dawley rat adrenal at 0.19 nmol, iv by gamma counting; format: ADME, organism-based, Adrenal tissue; conditions: in vivo; outline: as §2
[26] = test system: Kidney; test: Drug uptake in Sprague-Dawley rat kidney at 0.15 nmol, iv pretreated with unlabeled AC-5216 by PET scanning; format: ADME, organism-based; conditions: in vivo; outline: as §3
[27] = test system: Liver; test: Biodistribution in Sprague-Dawley rat liver at 0.19 nmol, iv by gamma counting; format: ADME, organism-based; conditions: in vivo; outline: as §2
[28] = test system: Kidney; test: Biodistribution in LPS-treated Sprague-Dawley rat kidney at 0.19 nmol, iv by gamma counting; format: ADME, organism-based; conditions: in vivo; outline: as §2
[29] = test system: Lung; test: Drug uptake in Sprague-Dawley rat lung at 0.15 nmol, iv pretreated with unlabeled (R)-PK11195 by PET scanning; format: ADME, organism-based; conditions: in vivo; outline: as §3
[30] = test system: Heart; test: Drug uptake in Sprague-Dawley rat heart at 0.15 nmol, iv pretreated with unlabeled (R)-PK11195 by PET scanning; format: ADME, organism-based; conditions: in vivo; outline: as §4
[31] = test system: Blood; test: Drug uptake in Sprague-Dawley rat cardiac blood pool at 0.15 nmol, iv after 2 mins by PET scanning; format: ADME, organism-based; conditions: in vivo; outline: as §1
[32] = test system: Muscle tissue; test: Biodistribution in LPS-treated Sprague-Dawley rat muscle at 0.19 nmol, iv by gamma counting; format: ADME, organism-based; conditions: in vivo; outline: as §2
[33] = test system: Kidney; test: Drug uptake in Sprague-Dawley rat kidney at 0.15 nmol, iv after 2 mins by PET scanning; format: ADME, organism-based; conditions: in vivo; outline: as §3
[34] = test system: Blood; test: Drug uptake in Sprague-Dawley rat cardiac blood pool at 0.15 nmol, iv up to 30 mins by PET scanning; format: ADME, organism-based; conditions: in vivo, 0.5 h; outline: as §1
[35] = test system: Lung; test: Drug uptake in Sprague-Dawley rat lung at 0.15 nmol, iv after 27.5 mins by PET scanning; format: ADME, organism-based; conditions: in vivo; outline: as §3
[36] = test system: Liver; test: Drug uptake in Sprague-Dawley rat liver at 0.15 nmol, iv after 27.5 mins by PET scanning; format: ADME, organism-based; conditions: in vivo; outline: as §3
[37] = test system: Heart; test: Drug uptake in Sprague-Dawley rat heart at 0.15 nmol, iv after 2 mins by PET scanning; format: ADME, organism-based; conditions: in vivo; outline: as §1
[38] = test system: Pancreas; test: Biodistribution in Sprague-Dawley rat pancreas at 0.19 nmol, iv by gamma counting; format: ADME, organism-based; conditions: in vivo; outline: as §2

Work on CCN(Cc1ccncc1)C(=O)Cn1c(=O)n([11CH3])c2cnc(-c3ccccc3)nc21 yielded an SUV [1] of 0.4, a Drug uptake [2] of 7.49 % ID/g and a Drug uptake [3] of 0.11 % ID/g. The SUV [4] was 1.6, the SUV [5] was 1 and the remaining at 0.5 h [6] was 92.1%. The Drug uptake [7] was 0.08 % ID/g, the Drug uptake [8] was “Active” and the remaining at 0.5 h [9] was 94.7%. For the same compound, the SUV [10] was 0.9, the Drug uptake [11] was 0.02 % ID/g and the Drug uptake [12] was 1.88 % ID/g. For the same compound, the “fold change (FC)” value [13] was 1.5, the Drug uptake [14] was 1.88 % ID/g and the Drug uptake [15] was 1.78 % ID/g. The Drug uptake [16] was “Active”, the Drug uptake [17] was “Not Active” and the Drug uptake [18] was 0.02 % ID/g. The Drug uptake [19] was 3.54 % ID/g, the SUV [20] was 3.4 and the Drug uptake [21] was 1.03 % ID/g. It also gave a Drug uptake [22] of 1.57 % ID/g, a Drug uptake [23] of 0.37 % ID/g and a remaining at 0.5 h [24] of 43.6%. The Drug uptake [25] was 5.27 % ID/g, the Drug uptake [26] was “Not Active” and the Drug uptake [27] was 0.53 % ID/g. For the same compound, the Drug uptake [28] was 1.97 % ID/g, the Drug uptake [29] was “Not Active” and the Drug uptake [30] was “Not Active”. For the same compound, the SUV [31] was 3, the Drug uptake [32] was 0.1 % ID/g and the SUV [33] was 3.3. The Drug uptake [34] was “Active”, the SUV [35] was 0.5 and the SUV [36] was 0.5. It also gave an SUV [37] of 4.6 and a Drug uptake [38] of 0.38 % ID/g.

— ChEMBL document CHEMBL2203116, “Synthesis and evaluation of novel carbon-11 labeled oxopurine analogues for positron emission tomography imaging of translocator protein (18 kDa) in peripheral organs” (J Med Chem, 2011)
